Laboratory results reported in ChEMBL document CHEMBL4024771, “Optimization of Orally Bioavailable Enhancer of Zeste Homolog 2 (EZH2) Inhibitors Using Ligand and Property-Based Design Strategies: Identification of Development Candidate …” (J Med Chem, 2018).
pIC50, pKi: −log10 of the molar value. ≈ marks a conversion by molar mass, not a printed value.

Columns and labels:
[1] = Kinetic solubility of the compound; assay type: physicochemical; settings: for solubility kinetic: read-out: Kinetic_solubility
[2] = (§1) Intrinsic clearance in human liver microsomes assessed per mg protein at 1 uM preincubated for 10 mins followed by NADPH addition measured after 45 mins by LC-MS/MS analysis; assay type: ADME, microsome; settings: liver microsomes, read-out: CLH
Method in brief: (§2)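 Test compound (1 μM) with pooled liver microsomes (0.8 mg/mL protein) in 100 mM potassium phosphate pH 7.4, 10 min preincubation, started with 2 mM NADPH, 45 min at 37 °C, in triplicate. Samples quenched with cold methanol containing buspirone internal standard, analysed by LC−MS/MS. CLint derived from t1/2 of parent loss (log-linear slope).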

KARPAS-422 = assay: Antiproliferative activity against human KARPAS422 cells after 72 hrs by resazurin assay; assay type: functional, cell-based
[3] = Passive permeability in MDCK cells at 2 uM after 90 mins by LC-MS/MS analysis; assay type: ADME, cell-based, Canis lupus familiaris; settings: dog; for permeability: mdck, 2 µM; for Papp at […], 2 µM: MDCK, read-out: permeability
Method in brief: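 Low-efflux MDCK cells (MDCK-LE) on 96-well inserts, used on day 4. Monodirectional transport of 2 μM drug in transport buffer with 0.1% DMSO at 37 °C. Donor and receiver sampled at 0 and 90 min for LC−MS/MS. Donor pH 6.5 and 7.4, receiver pH 7.4.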

[4] = molecular target: Histone-lysine N-methyltransferase EZH2 (Homo sapiens, UniProt Q15910, Y641N); assay: Inhibition of EZH2 Y641N mutant (unknown origin) using oligonucleosomes as substrate after 60 mins in presence of [3H]SAM by scintillation counting analysis
Sequence of Histone-lysine N-methyltransferase EZH2 (Homo sapiens, UniProt Q15910, Y641N) (Q15910 whole entry Y641N): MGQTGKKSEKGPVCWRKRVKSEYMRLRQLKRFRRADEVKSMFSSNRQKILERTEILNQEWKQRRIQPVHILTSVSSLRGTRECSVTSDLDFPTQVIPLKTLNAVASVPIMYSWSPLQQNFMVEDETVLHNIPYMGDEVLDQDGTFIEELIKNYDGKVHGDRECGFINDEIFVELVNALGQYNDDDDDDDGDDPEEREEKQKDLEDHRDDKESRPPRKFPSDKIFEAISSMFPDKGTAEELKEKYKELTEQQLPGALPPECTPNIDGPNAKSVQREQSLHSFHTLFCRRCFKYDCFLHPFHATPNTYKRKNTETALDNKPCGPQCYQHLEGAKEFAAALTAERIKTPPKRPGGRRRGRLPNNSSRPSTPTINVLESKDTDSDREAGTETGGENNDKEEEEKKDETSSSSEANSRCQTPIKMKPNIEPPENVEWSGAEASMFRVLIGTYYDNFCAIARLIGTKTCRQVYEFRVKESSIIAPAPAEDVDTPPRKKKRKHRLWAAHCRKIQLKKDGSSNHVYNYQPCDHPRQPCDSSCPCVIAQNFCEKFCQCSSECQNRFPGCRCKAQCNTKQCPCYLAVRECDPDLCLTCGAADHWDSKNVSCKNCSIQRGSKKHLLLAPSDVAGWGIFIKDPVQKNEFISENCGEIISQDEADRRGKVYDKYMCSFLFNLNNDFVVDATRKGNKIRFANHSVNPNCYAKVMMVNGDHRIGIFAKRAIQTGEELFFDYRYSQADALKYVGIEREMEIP

[5] = molecular target: Histone-lysine N-methyltransferase EZH2 (Homo sapiens, UniProt Q15910); assay: Inhibition of EZH2 in human KARPAS422 cells assessed as reduction in H3K27me3 level after 72 hrs by ELISA
Sequence of Histone-lysine N-methyltransferase EZH2 (Homo sapiens, UniProt Q15910) (Q15910 whole entry): as the sequence (Q15910 whole entry Y641N) above, with N641Y counted along it

[6] = Lipophilicity, log D of the compound at pH 7.4; settings: buffer
Liver = assay: as §1; assay type: ADME, microsome; settings: microsomes, 0.75 h, 1 µM; method in brief: as §2

Compound | Kinetic_solubility [1] [µM] | microsomal CLint at 1 µM [2] [µL/min/mg] | pIC50 (KARPAS-422; karpas-422) | permeability [3] [×10⁻⁶ cm/s] | pKi [4] | pIC50 [5] | solubility kinetic [1] [µM] | logD ([6]; pH 7.4, logD) | pIC50 (KARPAS-422; Homo sapiens, KARPAS-422, 72 h) | Papp at […], 2 µM [3] [×10⁻⁶ cm/s] | microsomal CLint (Liver) [µL/min/mg] | logD ([6]; pH 7.4)
Cc1cc(C)c(CN2CCc3c(Cl)cc([C@@H](CO)[C@H]4CCCO4)c(Cl)c3C2=O)c(=O)[nH]1 |  | 43 |  |  | 6.96 | 5.99 | 576 (≈ 268 µg/mL) | 2.5 | 6.27 | 8.5 |  | 
CCC(OC)c1cc(Cl)c2c(c1Cl)C(=O)N(Cc1c(C)cc(C)[nH]c1=O)CC2 (single isomer, unassigned; (+)) | 33 |  | 6.74 |  | 8.05 | 7.14 |  |  |  | 18.2 | 105 | 
COc1cc(C)[nH]c(=O)c1CN1CCc2c(Cl)cc([C@@H](OC)C3COC3)c(Cl)c2C1=O |  | 17 |  |  | 7.80 | 7.12 | 543 (≈ 254 µg/mL) | 1.6 | 6.33 | 6.8 |  | 
COC(c1cc(Cl)c2c(c1Cl)C(=O)N(Cc1c(C)cc(C)[nH]c1=O)CC2)C1CCN(C)CC1 (single isomer, unassigned; (-)) | 499 | < 13.4 | 5.63 | 2.3 | 6.59 | 5.95 |  |  |  |  |  | 1.5
COc1cc(C)[nH]c(=O)c1CN1CCc2c(Cl)cc(-c3c(C)noc3C)c(Cl)c2C1=O |  | 70 |  |  | 9.82 | 8.10 | 384 (≈ 178 µg/mL) | 2.7 | 7.57 | 11 |  | 
COc1cc(C)[nH]c(=O)c1CN1CCc2c(Cl)cc(C(OC)C3(C)COC3)c(Cl)c2C1=O (stereo in doubt; (-)-24b) | 512 | 168 | 6.25 | 4.8 | 6.46 | 6.60 |  |  |  |  |  | 2.2
Cc1cc(C)c(CN2CCc3c(Cl)cc([C@H](CO)[C@@H]4CCCO4)c(Cl)c3C2=O)c(=O)[nH]1 |  | 37.6 |  |  | 8.00 | 7.39 | 400 (≈ 186 µg/mL) | 2.4 | 7.24 | 14.6 |  | 
COC(C)c1cc(Cl)c2c(c1Cl)C(=O)N(Cc1c(C)cc(C)[nH]c1=O)CC2 (single isomer, unassigned; (+)) |  | 190 | 6.16 | 37.6 |  |  | 49 (≈ 20.1 µg/mL) |  |  |  |  | 3.4
COC(c1cc(Cl)c2c(c1Cl)C(=O)N(Cc1c(C)cc(C)[nH]c1=O)CC2)C1CCS(=O)(=O)CC1 (single isomer, unassigned; (-)) | 415 |  | 6.01 | 5.7 |  |  |  |  |  |  | 15 | 
Cc1cc(C)c(CN2CCc3c(Cl)cc([C@H](CO)[C@H]4CCCO4)c(Cl)c3C2=O)c(=O)[nH]1 |  | 51.6 |  |  | 8.10 | 7.40 | 430 (≈ 200 µg/mL) | 2.1 | 7.20 | 4.1 |  | 
COc1cc(C)[nH]c(=O)c1CN1CCc2c(Cl)cc([C@@H](O)C3COC3)c(Cl)c2C1=O |  | < 7 |  |  | 5.82 | < 4.49 | 582 (≈ 264 µg/mL) | 1.3 | 4.97 | 1.2 |  | 
Cc1cc(C)c(CN2CCc3c(Cl)cc([C@H](CO)[C@H]4CCOC4)c(Cl)c3C2=O)c(=O)[nH]1 |  | 21.3 |  |  | 9.62 | 8.00 | 570 (≈ 265 µg/mL) | 2 | 7.82 | 2.9 |  | 
COC(c1cc(Cl)c2c(c1Cl)C(=O)N(Cc1c(C)cc(C)[nH]c1=O)CC2)C1CCOCC1 (single isomer, unassigned; (-)) | 57.2 | 130 | 5.94 | 16.5 | 6.51 | 5.84 |  |  |  |  |  | 3.5

Further lines, results first:

Kinetic_solubility [1] [µM] | microsomal CLint at 1 µM [2] [µL/min/mg] | pIC50 (KARPAS-422; karpas-422) | permeability [3] [×10⁻⁶ cm/s] | pKi [4] | pIC50 [5] | solubility kinetic [1] [µM] | logD ([6]; pH 7.4, logD) | pIC50 (KARPAS-422; Homo sapiens, KARPAS-422, 72 h) | Papp at […], 2 µM [3] [×10⁻⁶ cm/s] | microsomal CLint (Liver) [µL/min/mg] | logD ([6]; pH 7.4) | Compound
498 | 50.3 | 5.79 | 8.1 |  |  |  |  |  |  |  |  | COC(c1cc(Cl)c2c(c1Cl)C(=O)N(Cc1c(C)cc(C)[nH]c1=O)CC2)C1CCN(C(C)=O)CC1 (single isomer, unassigned; (-))
 | 34.7 | 5.36 | 2.9 | 5.49 | 4.83 | 496 (≈ 238 µg/mL) |  |  |  |  |  | Cc1cc(C)c(CN2CCc3c(Cl)cc(C(CO)C4CCOCC4)c(Cl)c3C2=O)c(=O)[nH]1 (stereo in doubt; (+)-8b)
 | 119 |  | 13.5 | 8.10 | 7.19 | 44 (≈ 18.6 µg/mL) |  | 6.57 |  |  |  | CCC(OC)c1cc(Cl)c2c(c1Cl)C(=O)N(Cc1c(C)cc(C)[nH]c1=O)CC2 (single isomer, unassigned; (-))
481 | 22.7 | 5.60 | 8.6 |  |  |  |  |  |  |  |  | Cc1cc(C)c(CN2CCc3c(Cl)cc(C(CO)c4ccon4)c(Cl)c3C2=O)c(=O)[nH]1 (stereo in doubt; (-)-21b)
453 |  | 6.60 | 1.1 |  |  |  |  |  |  | 12.6 |  | COc1cc(C)[nH]c(=O)c1CN1CCc2c(Cl)cc(C(OC)C3CCN(C(=O)CO)CC3)c(Cl)c2C1=O (single isomer, unassigned; (-))
505 | 75 | 6.57 | 8.2 | 7.04 | 6.41 |  |  |  |  |  | 2.4 | COc1cc(C)[nH]c(=O)c1CN1CCc2c(Cl)cc(C(OC)C3CCOC3)c(Cl)c2C1=O (single isomer, unassigned; form 2)
 | 12.4 |  |  | 6.59 | 5.98 | 143 (≈ 58.5 µg/mL) | 2.5 | 5.82 | 15 |  |  | Cc1cc(C)c(CN2CCc3c(Cl)cc([C@@H](C)CO)c(Cl)c3C2=O)c(=O)[nH]1
 |  | 7.62 |  |  |  | 161 (≈ 80.4 µg/mL) |  |  | 5.3 | 52.5 |  | COC(c1cc(Cl)c2c(c1Cl)C(=O)N(Cc1c(C)cc(C)[nH]c1=O)CC2)C1CS(=O)(=O)C1 (stereo in doubt; (+)-19a)
 | < 8 |  |  | 8.82 | 7.00 | 234 (≈ 106 µg/mL) | 1.4 | 6.97 | 0.7 |  |  | COc1cc(C)[nH]c(=O)c1CN1CCc2c(Cl)cc([C@H](O)C3COC3)c(Cl)c2C1=O
519 | 78.3 | 5.65 | 7.9 | 6.28 | 5.88 |  |  |  |  |  | 2.8 | COC(c1cc(Cl)c2c(c1Cl)C(=O)N(Cc1c(C)cc(C)[nH]c1=O)CC2)C1CCN(C2COC2)CC1 (single isomer, unassigned; (-))
159 |  | 5.32 | 6.1 |  |  |  |  |  |  | 23 |  | COC(c1cc(Cl)c2c(c1Cl)C(=O)N(Cc1c(C)cc(C)[nH]c1=O)CC2)C1CS(=O)(=O)C1 (single isomer, unassigned)
 | 70.3 |  |  | 6.87 | 5.80 | 550 (≈ 256 µg/mL) | 2.1 | 5.91 | 4.3 |  |  | Cc1cc(C)c(CN2CCc3c(Cl)cc([C@@H](CO)[C@@H]4CCCO4)c(Cl)c3C2=O)c(=O)[nH]1
 | 20 | 5.98 | 2.7 | 6.82 | 5.99 | 522 (≈ 243 µg/mL) |  |  |  |  |  | Cc1cc(C)c(CN2CCc3c(Cl)cc(C(CO)C4CCOC4)c(Cl)c3C2=O)c(=O)[nH]1 (stereo in doubt)
513 | 23 | 5.50 | 7.1 | 7.15 | 6.13 |  |  |  |  |  | 2.3 | COC(c1cc(Cl)c2c(c1Cl)C(=O)N(Cc1c(C)cc(C)[nH]c1=O)CC2)C1CCN(C(=O)CO)CC1 (single isomer, unassigned; (-))
 | 67.6 | 6.30 | 10.9 | 7.85 | 6.17 | 443 (≈ 188 µg/mL) |  |  |  |  | 2.9 | CCC(CO)c1cc(Cl)c2c(c1Cl)C(=O)N(Cc1c(C)cc(C)[nH]c1=O)CC2 (stereo in doubt; (-)-5b)
 | 25.3 |  |  | 5.90 | 5.54 | 537 (≈ 250 µg/mL) | 2 | 5.40 | 3 |  |  | Cc1cc(C)c(CN2CCc3c(Cl)cc([C@@H](CO)[C@@H]4CCOC4)c(Cl)c3C2=O)c(=O)[nH]1
 | 136 | 6.76 | 18.4 | 6.89 | 5.96 | 415 (≈ 193 µg/mL) |  |  |  |  |  | COC(c1cc(Cl)c2c(c1Cl)C(=O)N(Cc1c(C)cc(C)[nH]c1=O)CC2)C1CCOC1 (single isomer, unassigned; (-))
